Measurements as given in ChEMBL document CHEMBL2346560, “Structure and function of a potent lipopolysaccharide-binding antimicrobial and anti-inflammatory peptide” (J Med Chem, 2013).
≈ marks a conversion by molar mass, not a printed value. Calls of active or inactive are those of the source. The rule behind the calls is not given here. Bridge positions count the residues as written; N and C are the ends. Peptide text beside a SMILES is read from it.

What was measured:
Escherichia coli [1] = assay: Antibacterial activity against Escherichia coli ATCC 25922 after 16 hrs by broth dilution method; assay type: functional; conditions: ATCC 25922, 16 h
How it was run: (§1)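 MIC read-out, reported in µg/mL with µM equivalents. Each value is the mean of three independent experiments, each run in duplicate.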

Escherichia coli [2] = assay: Bactericidal activity against Escherichia coli ATCC 25922 at MIC after 60 mins by colony counting assay (reference value: 296 CFU); assay type: functional
RAW264.7 [3] = assay: Antiinflammatory activity in mouse RAW264.7 cells assessed as inhibition of LPS-induced TLR4 expression at 20 ug/mL preincubated for 1 hr prior to LPS-challenge measured after 3 hrs by Western blotting analysis relative to LPS-treated control; assay type: functional
How it was run: (§2)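 RAW 264.7 cells (1 × 10^6/well) were serum-starved in RPMI-1640 for 16 h. They were pretreated with peptide (0, 5, 10, 20 µg/mL) for 1 h, then given LPS (E. coli 055:B5, 0 or 100 ng/mL) for 3 h. Cells were washed in ice-cold PBS, and cytoplasmic or nuclear fractions were blotted for TLR4, JNK, NF-κB p65 and β-actin. Control was LPS alone.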

RAW264.7 [4] = assay: Cytotoxicity against mouse RAW264.7 cells at 200 ug/mL after 24 hrs by MTT assay relative to control; assay type: cell-based; conditions: raw264.7, 24 h
Escherichia coli [5] = assay: Bactericidal activity against Escherichia coli ATCC 25922 at 5 times MIC after 5 mins by colony counting assay (reference value: 47.7 CFU); assay type: functional
Escherichia coli [6] = assay: Bactericidal activity against Escherichia coli ATCC 25922 at MIC after 120 mins by colony counting assay (reference value: 1868.3 CFU); assay type: functional
Escherichia coli [7] = assay: Bactericidal activity against Escherichia coli ATCC 25922 at 10 times MIC after 120 mins by colony counting assay (reference value: 1868.3 CFU); assay type: functional
Escherichia coli [8] = assay: Bactericidal activity against Escherichia coli ATCC 25922 at MIC after 10 mins by colony counting assay (reference value: 58.3 CFU); assay type: functional
Candida albicans [9] = assay: Antifungal activity against Candida albicans ATCC 2002 treated with PBS after 16 hrs by broth dilution method; assay type: functional; conditions: ATCC 2002, 16 h
How it was run: (§3)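 Salt sensitivity of the MIC. Peptide was tested in water, NaCl, CaCl2, MgCl2 or PBS (Na2HPO4-NaH2PO4, pH 7.4), with every salt at 150 mM. Values are means of three independent experiments, each run in duplicate.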

Pseudomonas aeruginosa [10] = assay: Antibacterial activity against Pseudomonas aeruginosa ATCC 27853 treated with PBS after 16 hrs by broth dilution method; assay type: functional; conditions: ATCC 27853, 16 h; how it was run: as §3
Escherichia coli [11] = assay: Antibacterial activity against Escherichia coli 08A852 assessed as plasma membrane rupture after 30 mins by scanning electron microscopic analysis; assay type: functional, organism-based
How it was run: (§4)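 E. coli (about 2 × 10^7 CFU/mL) was exposed to peptide at 1 × MIC, 37 °C, 30 min, beside an untreated control. Cells were pelleted, fixed in 2.5% buffered glutaraldehyde (4 °C, 2 h), post-fixed in 1% osmium tetroxide (2 h), dehydrated through graded ethanol, frozen in tert-butyl alcohol and vacuum-dried, then imaged by SEM.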

Bacillus subtilis [12] = assay: Antibacterial activity against Bacillus subtilis 6633 treated with NaCl after 16 hrs by broth dilution method; assay type: functional; conditions: Bacillus subtilis, 6633, 16 h; how it was run: as §3
Candida albicans [13] = assay: Antifungal activity against Candida albicans ATCC 2002 treated with water after 16 hrs by broth dilution method; assay type: functional; conditions: ATCC 2002, 16 h; how it was run: as §3
RAW264.7 [14] = assay: Antiinflammatory activity in mouse RAW264.7 cells assessed as inhibition of LPS-induced JNK1 expression preincubated for 1 hr prior to LPS-challenge measured after 3 hrs by Western blotting analysis; assay type: functional, cell-based; how it was run: as §2
Escherichia coli [15] = assay: Bactericidal activity against Escherichia coli ATCC 25922 at 10 times MIC after 10 mins by colony counting assay (reference value: 58.3 CFU); assay type: functional
Escherichia coli [16] = assay: Antibacterial activity against Escherichia coli ATCC 25922 treated with NaCl after 16 hrs by broth dilution method; assay type: functional; conditions: ATCC 25922, 16 h; how it was run: as §3
Escherichia coli [17] = assay: Antibacterial activity against Escherichia coli ATCC 25922 treated with CaCl2 after 16 hrs by broth dilution method; assay type: functional; conditions: ATCC 25922, 16 h; how it was run: as §3
Candida albicans [18] = assay: Antifungal activity against ampicillin, benzylpencillin-resistant Candida albicans 08030809 after 16 hrs by broth dilution method; assay type: functional; conditions: Candida albicans, 08030809, 16 h; how it was run: as §1
RAW264.7 [19] = assay: Cytotoxicity against mouse RAW264.7 cells at 100 ug/mL after 24 hrs by MTT assay relative to control; assay type: cell-based; conditions: raw264.7, 24 h
Escherichia coli [20] = assay: Bactericidal activity against Escherichia coli ATCC 25922 at 10 times MIC after 40 mins by colony counting assay (reference value: 131.7 CFU); assay type: functional
Escherichia coli [21] = assay: Bactericidal activity against Escherichia coli ATCC 25922 at MIC after 40 mins by colony counting assay (reference value: 131.7 CFU); assay type: functional
RAW264.7 [22] = assay: Antiinflammatory activity in mouse RAW264.7 cells assessed as inhibition of LPS-induced JNK2 expression preincubated for 1 hr prior to LPS-challenge measured after 3 hrs by Western blotting analysis; assay type: functional, cell-based; how it was run: as §2
Escherichia coli [23] = assay: Antibacterial activity against Escherichia coli 08A852 assessed as cell swelling after 30 mins by scanning electron microscopic analysis; assay type: functional, organism-based; how it was run: as §4
Escherichia coli [24] = assay: Antibacterial activity against Escherichia coli ATCC 25922 treated with water after 16 hrs by broth dilution method; assay type: functional; conditions: ATCC 25922, 16 h; how it was run: as §3
Escherichia coli [25] = assay: Bactericidal activity against Escherichia coli ATCC 25922 at 10 times MIC after 60 mins by colony counting assay (reference value: 296 CFU); assay type: functional
Staphylococcus aureus [26] = assay: Antibacterial activity against Staphylococcus aureus ATCC 2592 treated with CaCl2 after 16 hrs by broth dilution method; assay type: functional; conditions: ATCC 2592, 16 h; how it was run: as §3
Pseudomonas aeruginosa [27] = assay: Antibacterial activity against Pseudomonas aeruginosa ATCC 27853 treated with CaCl2 after 16 hrs by broth dilution method; assay type: functional; conditions: ATCC 27853, 16 h; how it was run: as §3
Staphylococcus aureus [28] = assay: Antibacterial activity against Staphylococcus aureus ATCC 2592 after 16 hrs by broth dilution method; assay type: functional; conditions: ATCC 2592, 16 h; how it was run: as §1
[29] = Toxicity in human RBC assessed as induction of hemolysis at 25 ug/mL after 30 mins relative to control; assay type: cell-based, Erythrocyte; conditions: red blood cells (RBC), read-out: Activity
How it was run: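 Human red blood cells incubated with peptide. Hemoglobin release read as absorbance at 540 nm and expressed against 1% Triton X-100 as positive control.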

Staphylococcus aureus [30] = assay: Antibacterial activity against Staphylococcus aureus ATCC 2592 treated with MgCl2 after 16 hrs by broth dilution method; assay type: functional; conditions: ATCC 2592, 16 h; how it was run: as §3
Bacillus subtilis [31] = assay: Antibacterial activity against Bacillus subtilis 6633 treated with MgCl2 after 16 hrs by broth dilution method; assay type: functional; conditions: Bacillus subtilis, 6633, 16 h; how it was run: as §3
Bacillus subtilis [32] = assay: Antibacterial activity against Bacillus subtilis 6633 treated with CaCl2 after 16 hrs by broth dilution method; assay type: functional; conditions: Bacillus subtilis, 6633, 16 h; how it was run: as §3

Work on `CC[C@H](C)[C@H](NC(=O)[C@H](Cc1cnc[nH]1)NC(=O)[C@H](CO)NC(=O)[C@@H](NC(=O)[C@@H](NC(=O)[C@@H](NC(=O)[C@@H](NC(=O)[C@H](CCCNC(=N)N)NC(=O)[C@H](CC(C)C)NC(=O)[C@H](CCCCN)NC(=O)[C@H](CCC(=O)O)NC(=O)[C@H](CCCCN)NC(=O)[C@H](CC(C)C)NC(=O)[C@H](CCCCN)NC(=O)[C@@H]1CSSC[C@H](NC(=O)[C@H](CCCCN)NC(=O)[C@@H](N)CCCNC(=N)N)C(=O)N[C@@H](CC(N)=O)C(=O)N[C@@H](Cc2ccccc2)C(=O)N[C@@H](CC(C)C)C(=O)N1)[C@@H](C)O)C(C)C)[C@@H](C)CC)[C@@H](C)O)C(=O)N[C@@H](CC(=O)O)C(=O)N[C@@H](CCCCN)C(=O)N[C@H](C(=O)N[C@@H](CC(C)C)C(=O)N[C@@H](CCCNC(=N)N)C(=O)N1CCC[C@H]1C(=O)N[C@@H](CCC(N)=O)C(=O)NCC(=O)O)C(C)C` (H-RKCNFLCKLKEKLRTVITSHIDKVLRPQG-OH; disulfide 3-7) yielded an MIC (Escherichia coli [1]) of 1.37 µM (≈ 4.69 µg/mL), a CFU (Escherichia coli [2]) of 0 and an inhibition at 20 µg/mL (RAW264.7 [3]) of 85%. It also gave an Activity (RAW264.7 [4]) of 5.1%, a CFU (Escherichia coli [5]) of 29.7 and a CFU (Escherichia coli [6]) of 0. For the same molecule, the CFU (Escherichia coli [7]) was 0, the CFU (Escherichia coli [8]) was 23.7 and the MIC (Candida albicans [9]) was 2.35 µg/mL (≈ 0.686 µM). For the same molecule, the MIC (Pseudomonas aeruginosa [10]) was 9.38 µg/mL (≈ 2.74 µM), the Activity (Escherichia coli [11]) was “Active” and the MIC (Bacillus subtilis [12]) was 75 µg/mL (≈ 21.9 µM). The MIC (Candida albicans [13]) was 4.69 µg/mL (≈ 1.37 µM), the inhibition (RAW264.7 [14]) was “Dose-dependent effect” and the CFU (Escherichia coli [15]) was 0. It also gave an MIC (Escherichia coli [16]) of 2.35 µg/mL (≈ 0.686 µM), an MIC (Escherichia coli [17]) of 2.35 µg/mL (≈ 0.686 µM) and an MIC (Candida albicans [18]) of 1.37 µM (≈ 4.69 µg/mL). For the same molecule, the Activity (RAW264.7 [19]) was 3.3%, the CFU (Escherichia coli [20]) was 0 and the CFU (Escherichia coli [21]) was 0. For the same molecule, the inhibition (RAW264.7 [22]) was “Dose-dependent effect”, the Activity (Escherichia coli [23]) was “Active” and the MIC (Escherichia coli [24]) was 4.69 µg/mL (≈ 1.37 µM). For the same molecule, the CFU (Escherichia coli [25]) was 0, the MIC (Staphylococcus aureus [26]) was 4.69 µg/mL (≈ 1.37 µM) and the MIC (Pseudomonas aeruginosa [27]) was 18.8 µg/mL (≈ 5.48 µM). For the same molecule, the MIC (Staphylococcus aureus [28]) was 2.74 µM (≈ 9.38 µg/mL), the hemolysis at 0.5 h, 25 ug/mL [29] was 3.5% and the MIC (Staphylococcus aureus [30]) was 9.38 µg/mL (≈ 2.74 µM). It also gave an MIC (Bacillus subtilis [31]) of 75 µg/mL (≈ 21.9 µM) and an MIC (Bacillus subtilis [32]) of 75 µg/mL (≈ 21.9 µM).
